The full list was thinned out, with hits kept by preference.
bCat KO growth: beta-catenin-lacking colon tumor cell growth suppression | HCT116 beta-catenin knockout viability, CellTiter-Glo, 60 h; hits give low values | AID 818 | viability, % at 10 µM | 140,000 compounds, 1.5% hits;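 active means viability at or under a set limit, the compound median less 4 SD, cut at about 6% in these data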;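 further: 0% = Hyamine 1622 control at 20 µM and 100% = untreated cell control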
H69AR inhibit: blocks growth of human H69AR lung tumor cells | H69AR lung tumor viability, ATP luminescence, 72 h; hits give low values | viability, % at 10 µM | 85,000 compounds, 6% hits;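 active means viability at or below 40%; inactive means viability above 40%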;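 further: multidrug resistant small cell line overexpressing MRP-1 efflux transporter; 100% = mean luminescence of untreated control wells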
HCT116 PTEN-null: PTEN-deleted cell growth suppression. HCT116 PTEN-null viability, CellTiter-Glo, 60 h; hits give low values. viability, % at 10 µM. 140,000 compounds, 1.2% hits. AID 827;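 active means viability at or below a set limit, 4 SD under the median of all tested compounds, cut at about 3.7% in these data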;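 further: PTEN knockout HCT116 line with beta catenin targeted HCT116 as companion control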
Lung fibro prol: blocks proliferation of human lung fibroblasts; LL 47 human lung fibroblast viability, ATP luminescence; hits give low values; viability, % at 10 µM; 85,000 compounds, 1.1% hits; AID 719;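 active means viability at or below 50% in the single dose screen; inactive means viability above 50%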;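 further: compound exposure lasted 72 h before the ATP readout; 100% = median luminescence of untreated cell-only wells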
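Test system: LL 47 human lung fibroblasts / Incubation: 72 h compound exposure at 37 °C after overnight plating / Technique: luminescent ATP detection, CellTiter-Glo / Compound dosing: 0.1% DMSO in all compound wells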
HUVEC prolif 384: inhibitors of human endothelial cell proliferation; HUVEC proliferation, CellTiter-Glo luminescence, 72 h; hits give low values; viability, % at 10 µM (by protocol); 86,000 compounds, 1.1% hits; AID 648;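 active means viability at or below 30%; inactive means viability above 30%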;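 further: 100% = median luminescence of DMSO-only cell control wells on each plate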
An asterisk follows results filed as active.

What do the screens show for `CCOCCCn1c(=N)c(C(=O)NCc2ccc3c(c2)OCO3)cc2c(=O)n3cccc(C)c3nc21`?
bCat KO growth: 2.8*; H69AR inhibit: 54.6; HCT116 PTEN-null: 4.7; Lung fibro prol: 62.5; HUVEC prolif 384: 78.1

How did CCN(CC(=O)NCc1ccc(F)cc1)C(=O)COc1ccc2ccccc2c1 do in these assays?
bCat KO growth: 81.9; HCT116 PTEN-null: 80.0

Results for COCCN(CCOC)S(=O)(=O)c1ccc(C(=O)Nc2nnc(C)o2)cc1 ?
bCat KO growth: 93.3; HCT116 PTEN-null: 101.6

Results for Cn1c(CNc2cccc(Cl)c2)nnc1SCC(=O)OC1CCCCC1 ?
bCat KO growth: 103.6; H69AR inhibit: 105.8; HCT116 PTEN-null: 94.1; Lung fibro prol: 82.0; HUVEC prolif 384: 18.8*

How did C=CCn1c(SCC(=O)N2CC(=O)Nc3ccccc32)nc2scc(-c3ccccc3)c2c1=O do in these assays?
bCat KO growth: 55.0; H69AR inhibit: 26.1*; HCT116 PTEN-null: 52.0; Lung fibro prol: 98.5; HUVEC prolif 384: 73.8

Results for CCc1nnc(NC(=O)CSc2nnc3c(C)cc4c(C)ccc(C)c4n23)s1 ?
bCat KO growth: 27.5; HCT116 PTEN-null: 30.3

How did Cc1nnc(NC(=O)c2ccc(S(=O)(=O)N(C)Cc3ccccc3)cc2)o1 do in these assays?
bCat KO growth: 38.2; H69AR inhibit: 24.1*; HCT116 PTEN-null: 33.6; Lung fibro prol: 97.3; HUVEC prolif 384: 84.7

What do the screens show for `c1ccc(CCc2ccccc2-c2nc(-c3cccnc3)no2)cc1`?
bCat KO growth: 73.2; H69AR inhibit: 89.9; HCT116 PTEN-null: 66.3; Lung fibro prol: 87.5; HUVEC prolif 384: 102.8

What do the screens show for `C=CCNCCOc1ccc(C(C)(C)c2ccccc2)cc1`?
bCat KO growth: 74.3; HCT116 PTEN-null: 77.0

Results for O=C(c1ccc2c3c(cccc13)C(=O)N(O)C2=O)N1CCCCC1 ?
bCat KO growth: 36.9; H69AR inhibit: 24.9*; HCT116 PTEN-null: 21.2; Lung fibro prol: 93.2; HUVEC prolif 384: 89.4

Results for Cc1ccc(-c2nn3c(C)nnc3s2)cc1NCc1c(F)cccc1Cl ?
bCat KO growth: 27.4; H69AR inhibit: 28.4*; HCT116 PTEN-null: 24.4; Lung fibro prol: 56.8; HUVEC prolif 384: 53.2

How did COc1ccc(N2Nc3n[nH]c(N)c3N2)cc1 do in these assays?
bCat KO growth: 96.5; H69AR inhibit: 108.7; HCT116 PTEN-null: 91.6; Lung fibro prol: 99.9; HUVEC prolif 384: 84.5

What do the screens show for `NC(=O)C1CCN(c2nc(C3CC3)nc3c2nnn3Cc2ccccc2Cl)CC1`?
bCat KO growth: 83.5; H69AR inhibit: 31.1*; HCT116 PTEN-null: 82.6; Lung fibro prol: 94.3; HUVEC prolif 384: 84.5

How did C=CCNc1nc(-c2ccccn2)nnc1-c1ccccc1 do in these assays?
bCat KO growth: 14.1; H69AR inhibit: 40.5; HCT116 PTEN-null: 15.0; Lung fibro prol: 13.6*; HUVEC prolif 384: 11.9*

Results for CCc1cc2cc(C)ccc2nc1SCC(=O)Nc1cc(C)on1 ?
bCat KO growth: 84.8; H69AR inhibit: 63.5; HCT116 PTEN-null: 96.7; Lung fibro prol: 92.5; HUVEC prolif 384: 84.6

How did CC1(c2ccccc2)CC(C)(C)N2C(=O)/C(=C3\SC(=S)NC3=O)c3cccc1c32 (centres undefined) do in these assays?
bCat KO growth: 76.8; HCT116 PTEN-null: 68.4

What do the screens show for `Cc1csc(C(=O)O)c1-n1cccc1`?
bCat KO growth: 96.2; HCT116 PTEN-null: 97.7

How did Cc1c(NC2=C(Cl)C(=O)N(c3ccccc3)C2=O)c(=O)n(-c2ccccc2)n1C do in these assays?
bCat KO growth: 92.6; H69AR inhibit: 4.8*; HCT116 PTEN-null: 85.0; Lung fibro prol: 99.9; HUVEC prolif 384: 105.6

Results for COc1cc(/C=C2/CCc3ccccc3C2=O)cc(OC)c1OC ?
bCat KO growth: 9.7; HCT116 PTEN-null: 4.5

Results for O=C(Cn1ncc(Cl)c(Cl)c1=O)c1ccc(Cl)cc1 ?
bCat KO growth: 1.7*; H69AR inhibit: 1.4*; HCT116 PTEN-null: 2.0*; Lung fibro prol: 2.6*; HUVEC prolif 384: 2.6*

What do the screens show for `CCc1cc2cc3c(cc2nc1SCC(=O)Nc1cc(C)on1)OCO3`?
bCat KO growth: 14.4; H69AR inhibit: 30.0*; HCT116 PTEN-null: 30.1; Lung fibro prol: 75.3; HUVEC prolif 384: 42.5

Screening results as filed in PubChem.
